Mdm2 ligase inh – blocks human Mdm2 ubiquitin ligase activity | signal enhancement, % at 5 µM | Q00987 | cell-based MDM2 ubiquitination luciferase reporter, 2 h; 0 = plate control, 100 = twice control, blank-subtracted | 0.11% of 210,000 active;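 active means signal enhancement of 30% or more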;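 further: luminescence tracks abundance of the self-degrading MDM2-luciferase fusion protein; higher signal means inhibition of MDM2 E3 ligase activity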
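Assay system: stable mammalian line carrying autodegrading MDM2–luciferase fusion reporter; Input: 2000 cells in each well; Compound dosing: single-point 5 µM; Schedule: 2 h compound exposure at 37 °C; Signal: SteadyLite luciferase luminescence after 15 min room-temperature reagent incubation; Evaluation: % luminescence enhancement versus blank-corrected plate control mean; Benchmarks: plate controls and plate blanks.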
Cl transport mod – modulates chloride dependent transport by human KCC2; Q9H2X9; KCC2 cells, thallium flux FluoZin-2 fluorescence; B-score of Tl+ flux slope (higher = more flux/activation; lower = inhibition) at 10 µM; 2.2% of 190,000 active; AID 1456;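 active means thallium flux slope and its plate-corrected score both differing from the plate sample mean at a set confidence after two filtering rounds, in either direction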;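 further: slope of fluorescence scaled to starting intensity during 10 to 20 s after thallium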
Target sequence (Q9H2X9 whole entry, looked up): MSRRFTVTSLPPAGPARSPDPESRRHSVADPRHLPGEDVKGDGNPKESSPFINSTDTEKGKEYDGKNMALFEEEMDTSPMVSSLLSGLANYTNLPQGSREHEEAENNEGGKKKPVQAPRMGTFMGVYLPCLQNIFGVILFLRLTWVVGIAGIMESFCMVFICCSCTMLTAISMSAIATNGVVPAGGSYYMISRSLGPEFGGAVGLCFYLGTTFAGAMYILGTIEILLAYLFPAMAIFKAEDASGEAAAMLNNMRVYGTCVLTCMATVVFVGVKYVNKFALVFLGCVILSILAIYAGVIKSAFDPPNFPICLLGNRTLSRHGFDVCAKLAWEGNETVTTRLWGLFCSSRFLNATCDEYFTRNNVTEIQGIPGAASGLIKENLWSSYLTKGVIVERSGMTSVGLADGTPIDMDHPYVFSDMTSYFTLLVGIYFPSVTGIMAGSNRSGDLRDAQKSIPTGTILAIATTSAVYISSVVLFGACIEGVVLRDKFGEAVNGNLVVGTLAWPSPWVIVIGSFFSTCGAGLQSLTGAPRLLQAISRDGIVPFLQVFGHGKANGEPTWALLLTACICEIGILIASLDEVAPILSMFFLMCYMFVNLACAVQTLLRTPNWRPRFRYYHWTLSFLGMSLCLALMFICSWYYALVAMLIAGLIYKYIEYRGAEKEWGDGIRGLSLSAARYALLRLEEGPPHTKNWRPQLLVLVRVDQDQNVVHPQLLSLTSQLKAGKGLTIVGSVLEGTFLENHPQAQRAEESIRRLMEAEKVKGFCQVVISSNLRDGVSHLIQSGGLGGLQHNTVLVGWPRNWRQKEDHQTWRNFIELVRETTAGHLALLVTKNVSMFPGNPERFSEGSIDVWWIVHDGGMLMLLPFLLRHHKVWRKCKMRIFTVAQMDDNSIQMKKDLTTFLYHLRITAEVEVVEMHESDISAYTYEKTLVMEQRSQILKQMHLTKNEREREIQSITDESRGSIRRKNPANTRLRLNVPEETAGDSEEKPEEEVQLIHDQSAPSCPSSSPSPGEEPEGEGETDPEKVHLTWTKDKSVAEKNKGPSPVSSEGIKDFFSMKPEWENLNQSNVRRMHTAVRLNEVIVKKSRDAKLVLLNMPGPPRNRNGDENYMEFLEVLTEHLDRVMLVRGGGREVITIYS
PKD1 inh – blocks activity of human protein kinase D1. Q15139. PKD1 kinase fluorescence polarization assay. inhibition, % (test concentration not listed). 0.056% of 200,000 active; in the data active means inhibition above about 50%
Calpain2 inh – blocks pig calpain II enzyme activity. purified calpain II, fluorogenic peptide substrate, 30 min. inhibition, % at 16 µM. 0.37% of 220,000 active. AID 1236;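 active means inhibition above about 50%, limit read from the data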
ROMK mod – human ROMK K+ channel modulation, primary screen; 2% of 130,000 active; AID 1918; P48048; Tet-inducible ROMK, thallium flux fluorescence; actives lie on both sides; B-score at 10 µM;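 active means signal ratio slope over the read window, or its plate-corrected B-score, at least 3 SD from the plate mean, either direction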;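 further: B-score of the F/F0 ratio slope over 7 to 12 s after thallium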
Arbovirus anti – arbovirus infection inhibition. AID 1251. inhibition, % at 10 µM. 0.37% of 200,000 active. arbovirus infection cell-based antiviral screen; in the data active means inhibition above about 30%
Numbers stand for hits; – = inactive; · = not tested or not shown. This is a sample that favours compounds with a hit; in the whole collection about 3.7% have one here.

SMILES	Mdm2 ligase inh	Cl transport mod	PKD1 inh	Calpain2 inh	ROMK mod	Arbovirus anti
Cc1cc(C)n2nc(C(=O)NCCc3ccccc3)nc2n1	–	–	–	–	–	–
CCOC(=O)C1CCN(C(=O)c2c(-c3c(F)cccc3Cl)noc2C)CC1	–	·	–	–	–	–
Cn1c[n+](C)cc1-c1ccc(/C(N)=N/O)cc1	–	–	–	–	–	–
c1ccc(-c2csc(NNC3=NCCCCC3)n2)cc1	–	–	–	–	–	–
CCC/C(=N/NC(=O)c1csc(C)c1C)c1ccc(Cl)s1	–	3.7	–	–	–	–
COc1cc(/C=C(\C#N)c2nc3ccc(C)cc3[nH]2)cc([N+](=O)[O-])c1O	–	·	–	–	–	44.2
CC(=O)N1N=C(c2cccc([N+](=O)[O-])c2)OC1c1ccc(Cl)cc1Cl (stereo unspecified)	–	–	–	–	–	–
CSC1=NC2(CC(c3ccccc3)Oc3cc(O)ccc32)CC(C)(C)N1 (stereo unspecified)	–	–	–	–	-4	–
CCCc1c(O)c2ccccc2n(-c2ccccc2)c1=O	–	·	–	–	·	–
COc1ccc(/C=N/OCC(=O)Nc2ccc3c(c2)OCO3)c(OC)c1	–	–	–	56.1	–	–
CC(C)c1ccc(/C=C2\Oc3c(ccc(O)c3CN3CCN(C)CC3)C2=O)cc1	–	–	–	–	-6.6	–
Cc1ccc(C(=O)N2c3ccccc3N(Cc3ccccc3)C(=O)C2(C)C)cc1	–	–	–	–	·	–
CSc1nc(Oc2ccccc2)c2sccc2n1	–	·	–	54	·	–
CCc1ccc(C(=O)CN2C(=O)NC(C)(CCc3ccccc3)C2=O)cc1 (stereo unspecified)	–	–	–	–	·	–
COC(=O)c1ccc(Nc2cc(C)nc(-c3ccccc3O)n2)cc1	·	6.21	–	–	–	–
Cc1cccc2cc(CN(Cc3ccc(F)cc3)Cc3nnnn3C3CCCC3)c(=O)[nH]c12	–	·	–	–	–	–
COc1ccc(NC(=O)c2ccccc2-c2ccc(C(F)(F)F)cc2)cc1S(=O)(=O)N1CCOCC1	–	–	–	–	–	–
O=C(NC(=S)Nc1ccc(N2CCOCC2)c(Cl)c1)c1cncc(Br)c1	–	11	–	–	–	–
O=C(CSc1cccc[n+]1[O-])c1cc(Cl)ccc1Cl	–	–	–	70	–	–
Cc1cc(S(=O)(=O)Nc2c(C)nc3nc[nH]n3c2=O)ccc1F	–	–	–	–	–	–
O=C1CC(C(=O)Nc2ccc(Cl)cc2)n2ncnc2N1 (stereo unspecified)	–	–	–	74	–	–
CCc1ccc(S(=O)(=O)c2ccc(-n3nc(C)cc3N)cc2)cc1	–	–	–	–	–	33
COc1ccc(CC(=O)Nc2ccc(S(=O)(=O)Nc3ncccn3)cc2)cc1OC	·	–	·	–	·	·
CC(C)CC(=O)Nc1nnc(SCC(=O)Nc2ccc(F)cc2)s1	–	–	–	54	–	–
O=C(NCCc1ccccc1)N1c2ccccc2Sc2ccccc21	–	–	–	–	1.8	–
SMILES	Mdm2 ligase inh	Cl transport mod	PKD1 inh	Calpain2 inh	ROMK mod	Arbovirus anti
CCCCOC(=O)c1ccc(NC(C)=O)cc1	–	–	–	–	·	–
CN(Cc1ccccc1)CC(O)COc1ccc(CNCc2ccc(Cl)s2)cc1 (stereo unspecified)	–	–	–	–	–	–
O=C(NCc1cccnc1)C1CCC(CNS(=O)(=O)c2ccc(Cl)cc2)CC1 (stereo unspecified)	–	–	–	55	·	–
CCCc1[nH]nc2c1C(c1ccc(O)cc1OCC)C(C#N)=C(N)O2 (stereo unspecified)	–	–	–	–	-4.5	–
CCNC(=O)Nc1nc2ccccc2s1	–	–	–	–	–	–
CCNC1=C(Cl)C(=O)c2ccccc2C1=O	–	–	–	50	–	–
C=CCNC(=O)c1c(Br)cnn1-c1ccc(C)cc1	–	–	–	–	·	–
CSc1nc2ccc3nc(NC(=O)c4ccc(C)cc4)sc3c2s1	–	–	–	–	·	–
FC(F)(F)c1cccc(N2CCN(C(=S)NC3CCCC3)CC2)c1	–	–	–	52	·	–
Cc1ncsc1CCOC(=O)C12CC3CC(CC(C3)C1)C2	–	·	–	67	–	–
O=c1c2cc(Cl)ccc2nc(-c2ccc([N+](=O)[O-])cc2)n1O	–	49	–	–	3.5	–
Clc1ccc(-c2csc(-c3cccnc3)n2)s1	–	–	·	–	–	·
COc1ccc(-c2nc(C3CCCCC3)no2)cc1OC	–	–	–	–	·	35
CCCCOC(=O)c1ccc(NC(=S)NC(=O)c2c(Cl)cnn2C)cc1	–	27.6	–	–	·	–
S=c1nc(-c2ccccc2Cl)[nH][nH]1	–	·	–	–	·	–
CC(=O)Nc1ccccc1C(=O)C(=O)Nc1cccc(C(=O)NCC2CCCO2)c1 (stereo unspecified)	–	–	–	93	–	–
CC(C)C[C@H](NC(=O)c1nc[nH]c1C(=O)NCc1ccccc1)C(=O)OC(C)(C)C	·	–	–	60	·	–
Nc1nc(SCC(=O)Nc2ccc(Cl)c(S(=O)(=O)N3CCOCC3)c2)n[nH]1	–	·	·	–	·	·
CC1=CC(C)(C)n2c(O)c(N=NC(N)=S)c3c(C)c(C)cc1c32	·	–	·	–	·	·
COc1ccc(-c2nsc(SCC(=O)Nc3ccc4c(c3)OCO4)n2)cc1	31.9	–	–	–	–	–
Cc1ccccc1N=Nc1c(C)[nH]n(C(N)=S)c1=O	–	11	–	–	–	–
c1ccc(OCCOc2cccc3cccnc23)cc1	·	–	–	–	–	–
CC(NC(=O)c1cccs1)c1nnc(SCc2ccc(Cl)cc2Cl)n1C (stereo unspecified)	–	–	–	–	·	77
CCSc1nnc(NC(=O)CSc2nnc(Cc3cccn3C)n2-c2ccc(F)cc2)s1	–	·	–	–	·	33
CCCC1(C)NC(=O)c2ccccc2O1 (stereo unspecified)	–	·	–	–	–	–
SMILES	Mdm2 ligase inh	Cl transport mod	PKD1 inh	Calpain2 inh	ROMK mod	Arbovirus anti
O=C1CSCN1c1ccc(Cl)c(Cl)c1	–	–	–	–	–	–
Nc1ncnc2c1cnn2-c1ccccc1	–	–	–	·	–	–
Cc1nnc(SCCN2CCOCC2)c2nn(-c3ccccc3F)c(C)c12	79	–	–	–	–	–
CCOC(=O)c1c(NC(=S)NCC2CCCO2)sc(C)c1C (stereo unspecified)	–	25	–	–	3.5	–
CCOc1ccc(N=Nc2c(=O)[nH]n3c(=O)c4c([nH]c23)CCCC4)cc1	–	·	–	–	–	59.6
CC(C)(C)N1CC(OC(N)=O)C1	·	–	·	–	·	·
Cc1cc(-c2csc(N)n2)c(C)n1C	–	–	–	–	–	–
CC(C)CC(=O)c1c[nH]c(C(=O)NCCCN2CCOCC2)c1	–	–	–	–	·	–
Cc1ccccc1NC(=S)NC(=O)c1cncc(Br)c1	–	29.4	–	–	–	–
COc1ccc(CNC(=O)Cc2csc(Nc3nc(=S)[nH]c4ccccc34)n2)cc1	–	7	–	–	·	–

High-throughput results (PubChem BioAssay)
